Measurements pooled from the literature.
Lines come from different studies, so protocols differ.
Read-out: cell growth or viability

SMILES | cell line | test | conditions | CC50
CCOC(=O)c1csc(NN=C(C)c2ccccc2)n1 | LLC-MK2 | MTT | 96 h, pH 7.2 | 292 µM
Cc1cn([C@H]2C[C@H](N=[N+]=[N-])[C@@H](CO)O2)c(=O)[nH]c1=O | Caco-2 | crystal violet | 72 h | 56.1 µM
CCOC(=O)c1cnc2ccc(-c3ccc(C(C)C)cc3)cc2c1 | RD | ATP luminescence | 72 h | > 2.5 µM
O=c1[nH]cc(F)c(=O)[nH]1 | Caco-2 | crystal violet | 72 h | 390 µM
CCN(CC)c1ccc(C(=O)NCCc2c(C)[nH]c3ccccc23)cc1 | C6 glioma |  |  | < 500 µM
CCc1nc(-c2cnc3ccc(-c4ccccc4N)cc3c2)no1 | RD | ATP luminescence | 72 h | 21 µM
CCC[C@H](NC(=O)[C@@H](NC(=O)[C@@H](NC(=O)CC12CC3CC(CC(C3)C1)C2)C(C)(C)C)C1CCCCC1)C(=O)C(=O)NC1CC1 | RD | neutral red |  | < 2 µM
CN1CCc2c(c3ccccc3n2Cc2ccc(C(=O)NO)cc2)C1 | LLC-MK2 | MTS | 48 h | > 20 µM
CCOC(=O)CC1SC(=NN=C2CCCc3ccccc32)NC1=O (centres unmarked) | LLC-MK2 | MTT | 96 h, pH 7.2 | 280 µM
CCC[C@H](NC(=O)[C@H](CC1CCCCC1)NC(=O)[C@@H](NC(=O)CC12CC3CC(CC(C3)C1)C2)C(C)(C)C)C(=O)C(=O)NC1CC1 | RD | neutral red |  | < 2 µM
CCOC(=O)c1csc(NN=Cc2cccc(OC)c2)n1 | LLC-MK2 | MTT | 96 h, pH 7.2 | 641 µM
Cc1cc2ccccc2n1CCNC(=O)c1ccc(N2CCOCC2)c(F)c1 | C6 glioma |  |  | < 500 µM
O=C(CCCCCCC(=O)Nc1ccccc1)NO | LLC-MK2 | MTS | 48 h | 5.94 µM
CCOC(=O)CC1SC(=NN=Cc2cccc(O)c2)NC1=O (centres unmarked) | LLC-MK2 | MTT | 96 h, pH 7.2 | 614 µM
